A short description of test [1]: Opioid receptor delta selectivity was defined as the ratio between Ki(opioid receptor mu)/Ki(opioid receptor delta). Format: protein assay.
Test [2] addresses T1, Delta-type opioid receptor (Rattus norvegicus, UniProt P33533). Nature of the test: Inhibition of [3H]DPDPE binding to Opioid receptor delta 1. The method, boiled down:
(§1)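 Male Sprague-Dawley rat brain synaptosomes incubated with 0.62 pmol [3H]DPDPE in 50 mM HEPES pH 7.5, 5 mM MgCl2, 1 μM bestatin, bacitracin, 8% glycerol, soybean trypsin inhibitor, 100 μM PMSF; 2 h at 22 °C, duplicates. GF/C filtration, Tris-BSA washes, scintillation counting. 4-9 peptide concentrations over 2-3 log units, n = 3-8; Ki by Cheng-Prusoff.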

Test [3] concerns the target T2, Mu-type opioid receptor (Rattus norvegicus, UniProt P33535). Nature of the test: Inhibition of [3H]DAGO binding to rat Opioid receptor mu 1.
Test [4] deals with T2, Mu-type opioid receptor. Nature of the test: Compound was tested for its binding affinity against opioid receptor mu using [3H]DAGO as radioligand.
The target in test [5] is T1, Delta-type opioid receptor. Nature of the test: Compound was tested for its binding affinity against opioid receptor delta using [3H]DPDPE as radioligand. The method, boiled down:
as §1

Square brackets hold non-standard residues; d marks the D form. Peptide text beside a SMILES is read from it. Nle = CCCC[C@H](N)C(=O)O

T1 sequence (P33533 whole entry): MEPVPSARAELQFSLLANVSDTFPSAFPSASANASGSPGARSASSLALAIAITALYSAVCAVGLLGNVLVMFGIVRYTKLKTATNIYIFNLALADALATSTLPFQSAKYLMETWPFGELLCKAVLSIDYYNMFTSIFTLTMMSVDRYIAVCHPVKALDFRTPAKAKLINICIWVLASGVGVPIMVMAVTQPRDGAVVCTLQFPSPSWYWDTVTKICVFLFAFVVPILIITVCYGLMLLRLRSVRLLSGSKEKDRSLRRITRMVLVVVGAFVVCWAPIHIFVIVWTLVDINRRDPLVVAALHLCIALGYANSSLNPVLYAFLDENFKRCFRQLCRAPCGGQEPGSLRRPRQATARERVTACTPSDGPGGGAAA
T2 sequence (P33535 whole entry): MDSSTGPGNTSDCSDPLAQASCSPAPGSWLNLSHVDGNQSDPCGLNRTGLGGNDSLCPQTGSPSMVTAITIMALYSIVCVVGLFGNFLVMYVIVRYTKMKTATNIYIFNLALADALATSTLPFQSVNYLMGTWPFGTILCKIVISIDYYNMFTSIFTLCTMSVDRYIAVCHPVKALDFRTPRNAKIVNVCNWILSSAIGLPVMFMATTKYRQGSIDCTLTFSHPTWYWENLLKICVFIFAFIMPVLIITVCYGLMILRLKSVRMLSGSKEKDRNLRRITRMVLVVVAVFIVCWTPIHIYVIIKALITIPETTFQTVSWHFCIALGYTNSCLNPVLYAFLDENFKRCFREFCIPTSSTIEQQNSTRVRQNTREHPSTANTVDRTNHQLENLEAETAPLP

With `CCCC[C@H](NC(=O)[C@@H](N)Cc1ccc(O)cc1)C(=O)N[C@@H](Cc1ccccc1)C(=O)N[C@@H](Cc1c[nH]cn1)C(=O)N[C@@H](CC(C)C)C(=O)N[C@@H](CCSC)C(=O)N[C@@H](CC(=O)O)C(N)=O` (H-Y[Nle]FHLMD-NH2), the Selectivity in test [1] was 272.
For the compound `CSCC[C@@H](NC(=O)[C@H](CC(C)C)NC(=O)[C@H](Cc1ccccc1)NC(=O)[C@@H](CCSC)NC(=O)[C@@H](N)Cc1ccc(O)cc1)C(=O)N[C@@H](CC(=O)O)C(N)=O`, the Ki in test [2] amounted to 25.8 nM; on Mu-type opioid receptor [3], 407 nM.
Turning to `CSCC[C@H](NC(=O)[C@@H](CC(C)C)NC(=O)[C@H](Cc1c[nH]cn1)NC(=O)[C@H](Cc1ccccc1)NC(=O)[C@@H](CCSC)NC(=O)[C@@H](N)Cc1ccc(O)cc1)C(=O)N[C@@H](CC(=O)O)C(N)=O`, the Ki in test [2] was 58.5 nM; on Mu-type opioid receptor [3], 691 nM.
For `CSCC[C@@H](NC(=O)[C@H](CC(C)C)NC(=O)[C@H](Cc1c[nH]cn1)NC(=O)[C@H](Cc1ccccc1)NC(=O)[C@@H](CCSC)NC(=O)[C@@H](N)Cc1ccc(O)cc1)C(=O)N[C@@H](CC(=O)O)C(N)=O` the same measures were 0.96 nM and 146 nM.
Take `CSCC[C@H](NC(=O)[C@H](CC(C)C)NC(=O)[C@@H](Cc1cnc[nH]1)NC(=O)[C@H](Cc1ccccc1)NC(=O)[C@@H](CCSC)NC(=O)[C@@H](N)Cc1ccc(O)cc1)C(=O)N[C@@H](CC(=O)O)C(N)=O`: the values for the Ki (at Mu-type opioid receptor [4]; in test [5]) were 492 nM and 2.77 nM, respectively.
`CSCC[C@H](NC(=O)[C@H](CC(C)C)NC(=O)[C@@H](Cc1ccccc1)NC(=O)[C@@H](CCSC)NC(=O)[C@@H](N)Cc1ccc(O)cc1)C(=O)N[C@@H](CC(=O)O)C(N)=O`: the Ki in test [2] turned out to be 742 nM; at Mu-type opioid receptor [3], 2250 nM.
Turning to `CSCC[C@H](NC(=O)[C@H](CC(C)C)NC(=O)[C@H](Cc1c[nH]cn1)NC(=O)[C@H](Cc1ccccc1)NC(=O)[C@@H](C)NC(=O)[C@@H](N)Cc1ccc(O)cc1)C(=O)N[C@@H](CC(=O)O)C(N)=O`, the Ki on Mu-type opioid receptor [4] is 43.7 nM; in test [5], 0.36 nM. For the same compound, the Selectivity in test [1] came to 121.
As to `CSCC[C@H](NC(=O)[C@H](CC(C)C)NC(=O)[C@H](Cc1c[nH]cn1)NC(=O)[C@H](Cc1ccccc1)NC(=O)[C@@H](CCSC)NC(=O)[C@@H](N)Cc1ccc(O)cc1)C(=O)N[C@H](CC(=O)O)C(N)=O`, the Ki in test [2] was 0.54 nM; at Mu-type opioid receptor [3], 124 nM.
As for `CSCC[C@H](NC(=O)[C@H](CC(C)C)NC(=O)[C@@H](Cc1c[nH]cn1)NC(=O)[C@H](Cc1ccccc1)NC(=O)[C@@H](CCSC)NC(=O)[C@@H](N)Cc1ccc(O)cc1)C(=O)N[C@@H](CC(=O)O)C(N)=O`, the Selectivity in test [1] is 178.
On to `CSCC[C@H](NC(=O)[C@H](CC(C)C)NC(=O)[C@H](Cc1cnc[nH]1)NC(=O)[C@H](Cc1ccccc1)NC(=O)[C@@H](CCSC)NC(=O)[C@@H](N)Cc1ccc(O)cc1)C(=O)N[C@@H](CC(=O)O)C(N)=O` [DELTORPHIN A], for which the Ki was 344 nM at Mu-type opioid receptor [4] and 0.45 nM in test [5].
`CSCC[C@H](NC(=O)[C@H](CC(C)C)NC(=O)[C@H](Cc1cnc[nH]1)NC(=O)[C@H](Cc1ccccc1)NC(=O)[C@@H](CCSC)NC(=O)[C@H](N)Cc1ccc(O)cc1)C(=O)N[C@@H](CC(=O)O)C(N)=O`: the Ki was 7410 nM on Mu-type opioid receptor [4] and 544 nM in test [5].
`CSCC[C@H](NC(=O)[C@H](CC(C)C)NC(=O)[C@H](Cc1ccccc1)NC(=O)[C@@H](C)NC(=O)[C@@H](N)Cc1ccc(O)cc1)C(=O)N[C@@H](CC(=O)O)C(N)=O`: the values for the Ki (in test [2]; on Mu-type opioid receptor [3]) were 13.9 nM and 567 nM, respectively.
For `CSCC[C@H](NC(=O)[C@H](CC(C)C)NC(=O)[C@H](Cc1ccccc1)NC(=O)[C@@H](CCSC)NC(=O)[C@@H](N)Cc1ccc(O)cc1)C(=O)N[C@@H](CC(=O)O)C(N)=O` the same measures were 12.6 nM and 352 nM.
In the case of `CSCC[C@H](NC(=O)[C@H](CC(C)C)NC(=O)[C@H](Cc1c[nH]cn1)NC(=O)[C@H](Cc1ccccc1)NC(=O)[C@@H](CCSC)NC(=O)[C@H](N)Cc1ccc(O)cc1)C(=O)N[C@@H](CC(=O)O)C(N)=O`, the Selectivity in test [1] was determined as 14.
As for `CSCC[C@H](NC(=O)[C@H](CC(C)C)NC(=O)[C@H](Cc1ccccc1)NC(=O)[C@@H](CCSC)NC(=O)[C@@H](N)Cc1ccc(O)cc1)C(=O)N[C@H](CC(=O)O)C(N)=O`, the Ki in test [2] was found to be 9.46 nM; at Mu-type opioid receptor [3], 267 nM.
With `CSCC[C@H](NC(=O)[C@H](CC(C)C)NC(=O)[C@H](Cc1c[nH]cn1)NC(=O)[C@@H](Cc1ccccc1)NC(=O)[C@@H](CCSC)NC(=O)[C@@H](N)Cc1ccc(O)cc1)C(=O)N[C@@H](CC(=O)O)C(N)=O`, the Ki was 2350 nM at Mu-type opioid receptor [4] and 39.6 nM in test [5]. In addition, in test [1], the Selectivity amounted to 59.
Turning to `CSCC[C@H](NC(=O)[C@H](CC(C)C)NC(=O)[C@H](Cc1c[nH]cn1)NC(=O)[C@H](Cc1ccccc1)NC(=O)[C@@H](CCSC)NC(=O)[C@@H](N)Cc1ccc(O)cc1)C(=O)N[C@@H](CC(=O)O)C(N)=O`, the Selectivity in test [1] was 764.
Turning to `CSCC[C@H](NC(=O)[C@H](CC(C)C)NC(=O)[C@H](Cc1ccccc1)NC(=O)[C@@H](CCSC)NC(=O)[C@H](N)Cc1ccc(O)cc1)C(=O)N[C@@H](CC(=O)O)C(N)=O`, the Ki in test [2] worked out at 477 nM; on Mu-type opioid receptor [3], 7410 nM.
On the same counts, the results for `CSCC[C@H](NC(=O)[C@@H](CC(C)C)NC(=O)[C@H](Cc1ccccc1)NC(=O)[C@@H](CCSC)NC(=O)[C@@H](N)Cc1ccc(O)cc1)C(=O)N[C@@H](CC(=O)O)C(N)=O` are 120 nM and 330 nM.

By Ki is commonly meant a measure of affinity in units of concentration, obtained from inhibition or displacement. Higher therefore signals lower affinity.

The record behind these values is ChEMBL document CHEMBL1125419, “Stereospecificity of amino acid side chains in deltorphin defines binding to opioid receptors” (J Med Chem, 1992).
